# LMPTP inh: blocks human LMPTP phosphatase; recombinant LMPTP-A, OMFP fluorogenic substrate, fluorescence intensity; 0.22% of 360,000 active; inhibition, % at 20 µM;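 active = compounds that cut the enzyme signal by at least half of the control window in the single-dose screen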;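 also: plate controls were DMSO wells with enzyme plus substrate for no effect and substrate without enzyme for full effect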
#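 Assay system: LMPTP-A, protein tyrosine phosphatase of low molecular weight / Medium: pH 6.0 Bis-Tris buffer with DTT and Triton X-100 / Schedule: 50 min enzyme reaction at room temperature, protected from light / Measured by: endpoint fluorescence intensity from OMFP dephosphorylation / Read-out basis: % inhibition relative to no-enzyme and uninhibited control wells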
# SUMO1-SIM PPI: alters human SUMO1 binding to SIM partners; SUMO1 binding to a labelled peptide, TR-FRET, 1 h; inhibition, % at 20 µM; 0.33% of 360,000 active; in the data active = inhibition above about 37%
# DNMT1 block: DNMT1 (human) enzyme inhibition | P26358 | DNMT1 molecular beacon, Hinp1I cleavage, fluorescence | inhibition (reported as % activation of signal), % at 10 µM | 0.83% of 360,000 active | AID 588458; in the data active = inhibition above about 50%
# Target sequence (P26358 504-1616 limits assumed): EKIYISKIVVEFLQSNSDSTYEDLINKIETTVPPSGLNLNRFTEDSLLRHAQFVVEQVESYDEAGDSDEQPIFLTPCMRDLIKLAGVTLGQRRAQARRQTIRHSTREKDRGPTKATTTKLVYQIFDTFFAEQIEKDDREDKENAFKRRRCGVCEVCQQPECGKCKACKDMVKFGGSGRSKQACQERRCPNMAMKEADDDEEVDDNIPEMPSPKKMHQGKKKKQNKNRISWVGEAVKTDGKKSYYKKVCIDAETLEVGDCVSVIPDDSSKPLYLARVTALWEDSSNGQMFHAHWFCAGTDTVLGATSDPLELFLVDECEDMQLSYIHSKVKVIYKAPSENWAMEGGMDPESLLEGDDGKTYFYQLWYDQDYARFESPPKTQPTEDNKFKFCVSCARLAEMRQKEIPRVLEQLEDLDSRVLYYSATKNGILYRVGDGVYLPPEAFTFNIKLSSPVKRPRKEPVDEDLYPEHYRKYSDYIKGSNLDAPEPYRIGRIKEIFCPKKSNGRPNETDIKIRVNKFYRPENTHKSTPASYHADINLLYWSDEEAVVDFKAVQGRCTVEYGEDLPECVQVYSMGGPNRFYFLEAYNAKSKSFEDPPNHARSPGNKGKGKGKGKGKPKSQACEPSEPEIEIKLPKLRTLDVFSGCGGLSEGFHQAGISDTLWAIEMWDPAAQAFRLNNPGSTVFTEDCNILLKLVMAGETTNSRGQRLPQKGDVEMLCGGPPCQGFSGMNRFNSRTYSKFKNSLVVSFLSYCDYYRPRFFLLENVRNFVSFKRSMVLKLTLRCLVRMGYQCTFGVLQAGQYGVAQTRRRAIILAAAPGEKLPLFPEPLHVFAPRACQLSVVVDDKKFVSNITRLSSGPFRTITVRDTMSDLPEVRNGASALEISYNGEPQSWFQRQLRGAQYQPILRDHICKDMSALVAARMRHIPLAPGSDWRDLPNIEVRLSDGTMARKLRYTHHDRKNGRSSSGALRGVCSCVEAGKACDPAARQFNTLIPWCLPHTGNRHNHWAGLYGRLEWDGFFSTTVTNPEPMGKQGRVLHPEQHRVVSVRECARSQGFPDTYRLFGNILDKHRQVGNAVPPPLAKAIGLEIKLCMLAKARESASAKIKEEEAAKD
# Scp1 inh: Scp-1 (human) phosphatase inhibition; Recombinant Scp1, phosphopeptide, malachite green phosphate absorbance; inhibition, % at 20 µM; 0.88% of 340,000 active; AID 493091;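 active = inhibition above about 50% at 20 µM, limit read from the data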;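 also: plate controls were DMSO wells with enzyme for no effect and wells lacking enzyme for full effect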
#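 Incubation: 45 min enzyme reaction at room temperature / System: truncated SCP-1 phosphatase (76-261aa) / Reagent: Phospho 17-mer peptide substrate / Buffer or medium: Acidic Tris acetate buffer with magnesium and detergent / Signal: absorbance at 630 nm / Doses: one concentration, 20 µM, with 1.0% DMSO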
# STEP block: blocks human striatal-enriched tyrosine phosphatase; recombinant STEP, OMFP fluorogenic substrate, fluorescence; 0.25% of 360,000 active; inhibition, % at 20 µM; P54829; AID 588621;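 active = inhibition at 20 µM, scaled per plate between control wells, above about 37%, limit read from the data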;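 also: 0% = DMSO with enzyme and substrate and 100% = substrate only without enzyme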
#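 Also added – OMFP at 25 µM · Test system – STEP tyrosine phosphatase · Technique – FITC-channel fluorescence of OMFP product · Schedule – 20 min at room temperature, dark · Evaluation – control-normalized % inhibition with plate pattern correction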
# Scp-1 conf: confirmation of human Scp-1 phosphatase inhibitors. recombinant SCP-1 catalytic domain, phosphate release, malachite green absorbance. inhibition, % at 20 µM. shares compounds with Scp1 inh. 61% of 2,500 active;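 also: plate controls were DMSO with enzyme for no effect and buffer wells lacking enzyme for full effect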
# MG interference: interferes with malachite green readout, flagging false Scp-1 hits; AID 540313; Colorimetric interference counterscreen, malachite green absorbance 630 nm; 2,500 tested, under 10 active; shares compounds with Scp1 inh; apparent inhibition (interference), % at 20 µM;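 also: compounds added after enzyme reaction finished so only phosphate colour detection is probed; plate controls were DMSO wells with completed Scp-1 reaction for no effect and substrate wells lacking enzyme for full effect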
# Scp1 DSF: binds human Scp-1, shifting its melting temperature. shares compounds with Scp1 inh. Recombinant SCP1, Sypro Orange thermal shift Tm. thermal shift relative to vanadate control, % at 40 µM. 25% of 1,500 active. AID 540329;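 active = substances whose mean melting-temperature shift, as a percentage of the reference inhibitor's shift, reaches about 5.3%, limit read from the data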;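 also: 0% = Tm of DMSO wells and 100% = Tm with sodium orthovanadate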
# * marks the source's active call; other numbers are inactive results; / = not tested or not shown. Rows were chosen to be rich in hits. Some 1.7% of all compounds tested hit in one or more screens of this group.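 The calls were made as follows, unless noted: active = inhibition of at least 30% at 20 µM; inactive = the rest.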
SMILES,LMPTP inh,SUMO1-SIM PPI,DNMT1 block,Scp1 inh,STEP block,Scp-1 conf,MG interference,others
C=CCn1c(O)c(N=NC(=O)CNC(=O)/C=C/c2ccc(OC)cc2)c2ccccc21,1,-30,-2,0,-1,/,/,
O=C(CNC(=O)c1ccc(Cl)cc1)N/N=C/C=C/c1ccccc1,5,-2,8,84*,3,8,-11,
CC(=O)c1nnn(-c2ccccc2C#N)c1C,-2,-3,1,65*,-3,-2,-8,
O=C(O)c1cccc2c1C(=O)c1cc([N+](=O)[O-])cc([N+](=O)[O-])c1-2,1,0,11,/,-2,/,/,
COc1ccc(C2C=CC(=O)CC2)c(OC)c1 (configuration not stated),0,3,/,/,/,/,/,
COc1ccc2c(COC(=O)CC3Sc4ccccc4NC3=O)cc(=O)oc2c1 (configuration not stated),3,-1,-1,3,-1,/,/,
O=C(NCc1cccnc1)c1cc(C2CCCCN2C(=O)c2cccs2)on1 (configuration not stated),0,0,6,/,1,/,/,
[O-][N+](=Cc1ccccc1)CC1(O)CCCCC1,0,-3,2,/,-5,/,/,
CC1(C(=O)NS(=O)(=O)c2ccccc2Cl)CCN1C(=O)c1ccccc1 (configuration not stated),-1,2,2,/,-2,/,/,
O=c1[nH]c(/C=C\c2ccc(O)c(O)c2)nc(O)c1[N+](=O)[O-],-1,3,14,23,5,45*,-2,Scp1 DSF=6.2*
CCN1CCN(c2ccc(NC(=O)c3cc4ccccc4cc3OC)cc2C)CC1,0,-21,2,65*,-5,-23,-16,
CCCCNC(=O)c1nc(C2CCN(S(=O)(=O)c3ccccc3)CC2)oc1-c1cccc(C(F)(F)F)c1,4,4,-1,/,3,/,/,
CCN(CC)CCNc1cccc2sc3ccccc3c(=O)c12,1,-33,46,/,0,/,/,
CN(/N=C/c1ccncc1)c1cnn(-c2ccc(F)c(Cl)c2)c(=O)c1Cl,32,8,-2,54*,15,9,-14,
COc1ccccc1OCCOc1ccc(/C=C2\C(=N)N3N=C(S(C)(=O)=O)SC3=NC2=O)cc1,12,-3,1,80*,3,56*,-12,Scp1 DSF=6.9*
COc1ccc(Cn2c(-c3ccccc3)nc3c(c(=O)c4ccccc4n3C)c2=O)cc1,5,11,38,6,4,/,/,
COc1ccc(OC)c(C(c2c(C)[nH][nH]c2=O)c2c(C)[nH][nH]c2=O)c1,0,-1,-11,1,-3,/,/,
C[C@@H]1CN([C@H](C)CO)C(=O)Cc2cc(NS(=O)(=O)c3cn(C)cn3)ccc2O[C@H]1CN(C)S(=O)(=O)c1ccc(Cl)cc1,0,1,4,65*,-1,0,-20,
O=C(O)CCCN1C(=O)/C(=C/c2ccncc2)SC1=S,-1,-27,1,6,1,/,/,
COc1ccc(NC(=O)Nc2ccc(N(C)C)cc2)cc1,0,1,-8,57*,-4,-3,-14,
C/C(=N\S(=O)(=O)c1ccc(C)cc1)N1CCCCC1,0,0,5,-2,-3,/,/,
COc1ccccc1C(=O)Nc1nc2cc3c(cc2s1)OCCO3,0,2,17,-5,6,/,/,
CCOc1ccccc1NC(=O)CCS(=O)(=O)c1ccc(Br)cc1,1,57*,105*,92*,39,67*,-16,Scp1 DSF=-16
O=C(Nc1ccccc1Cl)c1ccccc1CC(O)(c1ccccc1)c1ccccc1,2,-4,-10,/,1,/,/,

# Assay outcomes (PubChem BioAssay)
